# Bioassay records (PubChem)
# CHRM5 agonist: agonists of human muscarinic M5 receptor (CHRM5) | CHO-K1 hM5 cells, Fluo-8 calcium fluorescence; 0% DMSO wells, 100% maximal acetylcholine response | activation, % at 3 µM | hit rate 0.19% among 360,000 | AID 624037;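 active = activation above the run's mean over test compounds plus 3 SD, cut at about 23% in these data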;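 also: signal is peak over basal fluorescence ratio across the kinetic read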
# CHRM5 PAM: positive allosteric modulators of human muscarinic M5 receptor. hit rate 0.3% among 360,000. CHO-K1 hM5, Fluo-8 calcium, ACh EC20 PAM; 0% = ACh EC20, 100% = ACh EC100. activation, % at 3 µM. P08912;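 active = activation above the run cutoff, the mean activation of all test compounds plus 3 SD, cut at about 18% in these data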
#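 System – CHO-K1 hM5 cells · Compound – 3 µM, single dose · Incubation – compound preincubation 140 s before EC20 acetylcholine addition · Technique – Fluo-8 calcium fluorescence · Measure – Max/basal fluorescence ratio as % of EC20–EC100 ACh window · Benchmarks – low control EC20 acetylcholine (0%), high control EC100 acetylcholine (100%) · Replication – singlicate, one well per test compound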
# M4 ag: CHRM4 agonism in calcium assay; CHO-K1 hM4/Gqi5, Fluo-8 calcium fluorescence; vehicle 0%, full acetylcholine response 100%; hit rate 0.14% among 360,000; P08173; activation, % at 3 µM;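 active = activation above the run mean over all test wells plus 3 SD, cut at about 32% in these data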;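 also: peak over basal fluorescence ratio per well then scaled between controls; 0% = DMSO wells and 100% = acetylcholine at EC100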
# Target sequence (P08173 whole entry, looked up): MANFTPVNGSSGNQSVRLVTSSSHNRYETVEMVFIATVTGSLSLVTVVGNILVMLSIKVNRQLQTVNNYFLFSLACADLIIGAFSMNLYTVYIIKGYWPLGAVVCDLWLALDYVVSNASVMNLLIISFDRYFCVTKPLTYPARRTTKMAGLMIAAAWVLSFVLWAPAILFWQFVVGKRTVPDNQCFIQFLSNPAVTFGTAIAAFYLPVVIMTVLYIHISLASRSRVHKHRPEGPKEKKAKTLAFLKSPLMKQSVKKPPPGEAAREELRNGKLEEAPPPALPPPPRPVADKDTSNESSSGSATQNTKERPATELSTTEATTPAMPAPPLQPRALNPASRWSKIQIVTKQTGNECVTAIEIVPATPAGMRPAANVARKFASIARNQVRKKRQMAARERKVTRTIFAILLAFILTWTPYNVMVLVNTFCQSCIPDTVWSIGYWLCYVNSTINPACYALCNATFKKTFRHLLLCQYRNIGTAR
# CHRM5 antagonist: CHRM5 antagonism in calcium assay | hit rate 0.59% among 360,000 | CHO-hM5 cells, Fluo-8 calcium fluorescence, ACh EC80 | inhibition, % at 3 µM;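 active = inhibition above a per-plate cutoff, the mean of that plate's test compounds plus 3 SD, cut at about 27% in these data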;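 also: 0% = acetylcholine EC80 with DMSO and 100% = DMSO without agonist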
# M4 antag: CHRM4 antagonism in calcium assay; CHO-hM4 cells, ACh EC80, Fluo-8 calcium fluorescence; inhibition, % at 3 µM; hit rate 0.73% among 360,000; AID 624125;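 active = inhibition above its plate's cutoff, the mean inhibition of sample wells plus 3 SD, cut at about 27% in these data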;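 also: 0% = acetylcholine EC80 with DMSO and 100% = DMSO without agonist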
# CHRM4 PAM: potentiates acetylcholine response at human M4 receptor; CHO-K1 hM4/Gqi5, Fluo-8 calcium fluorescence, ACh EC20; 0% = ACh EC20, 100% = maximal ACh; activation, % at 3 µM; hit rate 0.4% among 360,000; AID 624126;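 active = activation above its plate's cutoff, the mean activation of sample wells plus 3 SD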
# * marks the source's active call; other numbers are inactive results; ! = a repeat was not active. Most compounds without a hit are left out; they make up all but 1.8% or so of the library.
SMILES,CHRM5 agonist,CHRM5 PAM,M4 ag,CHRM5 antagonist,M4 antag,CHRM4 PAM
Cc1cc(/C=C2\NC(=O)NC2=O)c(C)n1-c1cccnc1,-1,2,0,-5,-8,5
COc1cccc(OC(=O)c2cc3ccccc3oc2=O)c1,-4,19*,1,-7,-17,18*
Cn1nc(C(C)(C)C)cc1NC(=O)Nc1cc(Cl)cc(Cl)c1,5,-24,16,34*,4,-2
O=C(NC1CCCC1)C(C1CC1)n1c(C2CCCC2)nc2ccccc21 (configuration not stated),-1,0,1,5,-21,6
CCOC(=O)N1CCC(N2CCCC(C(=O)c3cc(C)c(OC)c(C)c3)C2)CC1 (configuration not stated),-11,-20,2,36*,21,-16
Cc1cc(-c2ccccc2)[nH]c(=O)c1S(=O)(=O)c1ccccc1,-4,21*,3,4,-3,2
Oc1ccc(-c2[nH]ncc2-c2cnn(-c3ccccc3)c2)c(O)c1,-3,3,1,12,0,1
O=C(NN1C(=O)C2C(c3ccccc3)C=CC(c3ccccc3)C2C1=O)c1cccc(Br)c1 (configuration not stated),-7,-20,20,37*,16,-17
CCn1cc(C=O)c2cc(S(=O)(=O)N3CCOCC3)ccc21,0,4,2,6,26*,-1
Cc1ccc(NC(=O)c2nc(S(=O)(=O)Cc3ccccc3)ncc2Cl)cc1,-5,-4,3,12,46*,-8
CCc1nnc(NC(=O)c2cc(-c3ccco3)nc3ccccc23)s1,1,14,1,-5,-8,4
Cc1ccc(Cl)cc1NC(=O)CSc1sc2c(O)cc(=O)[nH]c2c1C#N,-4,-5,1,14,4,-1
CCN(c1ccccc1)S(=O)(=O)c1ccc(NC(=O)c2nc(S(C)(=O)=O)ncc2Cl)cc1,3,-13,36*,29*,75*,-15
COc1cc(NC(=O)c2ccccc2F)c(OC)cc1NC(=O)CN1CCCCC1,-3,7,2,5,-8,9
Cc1n[nH]c(C)c1CCNC(=O)C1CCC(=O)N(CCc2cccc(F)c2)C1 (configuration not stated),3,24*,0,-6,-8,10
Cc1cc(C(=O)CSc2nc3ccccc3c(=O)[nH]2)c(C)n1CC1CCCO1 (configuration not stated),4,-34,19,36*,27*,-16
Cc1ccc(Nc2ncnc(N)n2)cc1,-1,-4,0,12,-7,-4
CC(=O)NCCCc1nc2ccccc2n1Cc1ccccc1C,3,2,2,0,27*,10
COc1cc(CNCc2ccccn2)ccc1OCc1cccc(Cl)c1,6,-4,13,3,3,-7
COc1ccc(Nc2ncnc3sccc23)cc1,-1,1,2,20,-3,4
Cc1ccc2c(c1)N(C(=O)CCC(=O)N1CCN(c3ccccn3)CC1)CC(C)O2 (configuration not stated),0,-5,3,4,3,-5
COc1ccccc1CNC(=O)CN1C(=O)c2ccc([N+](=O)[O-])cc2C1=O,-2,-11,4,30*,11,-9
O=C(CSc1nncn1-c1ccccc1)NC1CCCC1,-3,-1,0,-4,0,-3
COc1ccccc1C(=O)N(CCC1CCCN1C)c1nc2ccccc2s1 (configuration not stated),-10,-19,20,27*,11,-25
Cc1[nH]c(=O)[nH]c(=O)c1S(=O)(=O)Nc1cccc([N+](=O)[O-])c1C,-4,-5,0,7,-4,-2
SMILES,CHRM5 agonist,CHRM5 PAM,M4 ag,CHRM5 antagonist,M4 antag,CHRM4 PAM
O=c1cc(-c2ccc(O)cc2)oc2ccccc12,3,-7,2,5,-6,-2
O=C(Nc1ccc(Br)c(C(F)(F)F)c1)c1ccc(C(F)(F)F)cc1,-4,-34,10,31*,34*,-18
O=C1CCCN1CCCNS(=O)(=O)c1cccs1,-1,-1,1,7,13,4
COC1=C(OC)c2ccccc2C(C(=O)O)N/C1=C(/C)Nc1ccncc1 (configuration not stated),-2,0,1,0,29*,-4
CCCCn1cnc2c1c(=O)[nH]c(=O)n2CCCC,-4,19*,2,-2,6,6
O=C(O)CC(NC(=O)C12CC3CC(CC(C3)C1)C2)c1ccc(F)cc1 (configuration not stated),0,0,1,6,-8,4
COc1ccc(S(=O)(=O)N2CCN(C)CC2)cc1NC(=O)c1ccccc1C,-3,0,-1,11,7,-3
CC(C)Cc1ccc(C(C)NC(=O)c2ccc(=O)[nH]c2)cc1 (configuration not stated),25*,-13,22,10,9,-15
CCOC(=O)Cc1csc(NC(=O)Nc2cccc(Cl)c2)n1,5,-18,17,29*,0,-9
Cc1cc(C(=O)N2CCC2(C)C(=O)O)c(C)o1 (configuration not stated),0,5,1,-19,-25,18*
CC1=CC(C)(C)N(C(=O)c2ccccc2)c2ccc(C)cc21,23*,6,8,2,2,-5
CC(OC(=O)CC1Sc2ccccc2NC1=O)C(=O)NC1CCCC1 (configuration not stated),0,3,4,-2,-3,9
CC(C)n1cc(C(=O)c2ccccc2O)cc(C#N)c1=O,4,7,4,-1,-7,13
CCOC(=O)c1cnc2c(C)cc(Cl)cc2c1NCCCN1CCOCC1,-2,2,2,1,-10,-2
Cn1c(C(=O)NC2CC2)cc2c(=O)n(C)c3ccccc3c21,1,-4,25,1,5,31*
c1cc2cc(CNc3nc(NCC4CC4)nc4ccsc34)ccc2o1,3,-10,10,16,5,-6
CC(=O)OCc1c(C(F)(F)F)nn(C)c1SCc1ccc(Cl)cc1,-8,-21,-3,10,56*,-24
COc1ccccc1C(=O)Nc1nc(-c2ccc(S(=O)(=O)N3CCOCC3)cc2)cs1,3,-55,22,30*,36*,-15
Cc1ccc(NC(=O)c2ccc(C(=O)c3ccccc3)cc2)nc1,-1,-6,5,7,7,-8
